Only some compounds are listed: those with a hit (about 1.8% of all), similar ones and a draw of the others.
M5 PAM: CHRM5 positive allosteric modulation | P08912 | CHO-K1 hM5, Fluo-8 calcium, ACh EC20 PAM; 0% = ACh EC20, 100% = ACh EC100 | activation, % at 3 µM | actives 0.3% (n = 360,000) | AID 624038;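 active = activation above the run cutoff, the mean activation of all test compounds plus 3 SD, cut at about 18% in these data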
Target sequence (P08912 whole entry, looked up): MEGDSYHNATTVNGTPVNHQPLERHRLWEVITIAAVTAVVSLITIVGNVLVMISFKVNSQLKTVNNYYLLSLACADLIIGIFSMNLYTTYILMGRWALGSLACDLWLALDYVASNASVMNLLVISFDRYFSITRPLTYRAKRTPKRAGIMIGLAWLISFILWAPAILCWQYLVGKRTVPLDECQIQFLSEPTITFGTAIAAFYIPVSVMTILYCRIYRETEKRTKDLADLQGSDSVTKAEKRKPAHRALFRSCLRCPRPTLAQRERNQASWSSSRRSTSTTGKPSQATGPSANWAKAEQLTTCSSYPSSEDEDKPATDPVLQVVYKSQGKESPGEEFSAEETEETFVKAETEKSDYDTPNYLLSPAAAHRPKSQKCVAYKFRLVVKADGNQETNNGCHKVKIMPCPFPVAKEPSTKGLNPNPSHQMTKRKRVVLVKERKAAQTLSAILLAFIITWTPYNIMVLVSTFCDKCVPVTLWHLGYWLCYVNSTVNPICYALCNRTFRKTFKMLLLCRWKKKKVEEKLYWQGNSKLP
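System: CHO-K1 hM5 cells. Reagent: acetylcholine, EC20 level. Compound dosing: single dose, 3 µM nominal final test concentration. Timing: Post-acetylcholine fluorescence recording 140 s. Detection: Fluo-8 calcium fluorescence. Read-out: % activation, ACh-normalized. Benchmarks: ACh EC20 and EC100 wells. Repeats: singlicate, one well per test compound.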
M4 antag: CHRM4 antagonism in calcium assay. actives 0.73% (n = 360,000). CHO-hM4 cells, ACh EC80, Fluo-8 calcium fluorescence. inhibition, % at 3 µM. P08173. AID 624125;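 active = inhibition above its plate's cutoff, the mean inhibition of sample wells plus 3 SD, cut at about 27% in these data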;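 also: 0% = acetylcholine EC80 with DMSO and 100% = DMSO without agonist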
M5 antag: antagonists of human muscarinic M5 receptor (CHRM5) | CHO-hM5 cells, Fluo-8 calcium fluorescence, ACh EC80 | inhibition, % at 3 µM | actives 0.59% (n = 360,000) | AID 624040;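 active = inhibition above a per-plate cutoff, the mean of that plate's test compounds plus 3 SD, cut at about 27% in these data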;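 also: 0% = acetylcholine EC80 with DMSO and 100% = DMSO without agonist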
CHRM4 PAM: positive allosteric modulators of human muscarinic M4 receptor | P08173 | CHO-K1 hM4/Gqi5, Fluo-8 calcium fluorescence, ACh EC20; 0% = ACh EC20, 100% = maximal ACh | activation, % at 3 µM | actives 0.4% (n = 360,000) | AID 624126;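 active = activation above its plate's cutoff, the mean activation of sample wells plus 3 SD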
CHRM4 agonist: CHRM4 agonism in calcium assay; CHO-K1 hM4/Gqi5, Fluo-8 calcium fluorescence; vehicle 0%, full acetylcholine response 100%; P08173; activation, % at 3 µM; actives 0.14% (n = 360,000); AID 624127;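 active = activation above the run mean over all test wells plus 3 SD, cut at about 32% in these data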;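 also: peak over basal fluorescence ratio per well then scaled between controls; 0% = DMSO wells and 100% = acetylcholine at EC100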
M5 ag: agonists of human muscarinic M5 receptor (CHRM5). P08912. CHO-K1 hM5 cells, Fluo-8 calcium fluorescence; 0% DMSO wells, 100% maximal acetylcholine response. activation, % at 3 µM. actives 0.19% (n = 360,000);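 active = activation above the run's mean over test compounds plus 3 SD, cut at about 23% in these data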;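 also: signal is peak over basal fluorescence ratio across the kinetic read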
Starred values were filed as active, the others as inactive.

SMILES | M5 PAM | M4 antag | M5 antag | CHRM4 PAM | CHRM4 agonist | M5 ag
O=C(NCCCn1ccnc1)c1cc(Cl)cc(Cl)c1 | -2.6 | -9.8 | 0.3 | 5.8 | 1.0 | -2.9
CCN(CC)CCn1c(NCc2ccco2)nc2ccccc21 | -2.7 | 7.8 | 2.7 | -4.0 | 0.3 | -5.2
CN1/C(=C\C(=O)c2ccco2)C(C)(C)c2ccccc21 | -13.7 | 37.5* | 43.6* | -19.7 | 9.7 | 4.2
Nc1ccn(C(C=O)CC(C=O)CO)c(=O)n1 (centres undefined) | -3.2 | -4.7 | -4.3 | -0.7 | 1.6 | 3.2
COc1ccc(CCn2c(NN=C3CCCCC3)nc3c2c(=O)[nH]c(=O)n3C)cc1 | 5.4 | 2.4 | 6.0 | 13.8* | -0.1 | 1.5
CC(=O)NC(CC(=O)Nc1ccc(S(=O)(=O)NC2=NCCCCC2)cc1)c1ccccc1 (centres undefined) | -5.6 | 3.8 | 6.5 | 7.5 | 0.4 | -2.1
CCc1nn(CC(=O)NCCCN2CCN(CC)CC2)c(=O)c2cc3occc3n12 | 5.8 | -0.5 | -9.5 | 6.3 | 0.6 | -1.2
O=C(CN(Cc1ccccc1Cl)C(=O)c1ccc(CN2CCOCC2)o1)NCC1CCCO1 (centres undefined) | 2.9 | -3.2 | -4.8 | 2.5 | -0.2 | -6.0
O=C(c1ccc(OC2CCN(Cc3ccccc3C(F)(F)F)CC2)cc1)N1CCCCC1 | -7.0 | -1.5 | 29.2* | -9.8 | 2.1 | -4.6
COc1cc(/C=C/C(=O)O)cc(S(=O)(=O)NC2CCCC2)c1OC | -5.7 | 98.1* | 5.2 | -51.9 | -1.5 | -2.4
CCN(CC(=O)Nc1c(F)cccc1F)C(=O)c1ccc2c(c1)OCCO2 | 1.8 | -21.3 | 0.6 | 36.6* | 1.6 | 0.8
Brc1ccccc1OCCCCn1cnc2ccccc21 | -22.7 | 9.5 | 29.4* | -13.9 | 14.4 | 6.2
O=C(C1=C[C@@H](c2coc3ccccc3c2=O)C[C@@H](OCCCCO)O1)N1CCN(Cc2ccccc2)CC1 | -8.6 | -5.3 | -2.4 | -0.5 | 8.9 | 2.7
CCCCn1c(N)c(N(CCC(C)C)C(=O)C(C)N2C(=O)c3ccccc3C2=O)c(=O)[nH]c1=O (centres undefined) | 1.2 | -20.7 | 3.7 | 21.5* | 0.0 | -0.9
Cc1cc(NC(=O)CCSc2ccccc2)ccc1Br | -13.8 | 8.5 | 10.8 | -8.3 | 4.3 | -3.9
COc1cccc(NC(=O)c2cc(Cl)nnc2Cl)c1 | 8.2 | -6.6 | -0.2 | 23.9* | 4.5 | -5.0
Cc1ccc(S(=O)(=O)N2CCCCC2c2cccnc2)c(C)c1C (centres undefined) | -4.0 | -3.5 | 2.9 | -14.5 | 1.5 | -7.4
COC(=O)C1=C(C)NC2=C(C(=O)C(C(=O)OC)C(c3ccc(OC)cc3)C2)C1c1ccccn1 (centres undefined) | 37.4* | -18.6 | 3.0 | -1.8 | 5.5 | -1.9
O=C(CN1C(=O)NC2(CCCCC2)C1=O)Nc1cccc2ncccc12 | -8.2 | -24.6 | 8.0 | 24.0* | 0.3 | 1.4
COC(=O)c1ccc(NC(=O)Nc2ccc(F)c(Cl)c2)cc1 | -20.8 | 8.7 | 30.7* | -8.4 | 24.6 | 14.6
Cc1cc(C)n2nc(SCc3nnc(SCCCCl)o3)nc2n1 | -6.5 | 32.0* | 6.6 | -14.0 | 2.2 | -2.5
Cc1c(-c2ccccc2)[n+](=O)c(-c2ccc(Cl)cc2)c(C)n1[O-] | -10.5 | -1.8 | 29.8* | -0.5 | 15.7 | -2.1
CC1CCN(C(C)C(=O)Nc2ccc(S(=O)(=O)N3CCCC3)cc2)CC1 (centres undefined) | -38.3 | 78.5* | 14.1 | -16.3 | 1.5 | -10.1
O=C(/C=C/c1ccc(F)cc1)NC(=S)NNC(=O)[C@H]1C[C@@H]1c1ccccc1 | -13.1 | 8.4 | 28.9* | -8.7 | 53.1* | 13.3
NS(=O)(=O)c1ccc(NC(=O)/C(=C/c2ccncc2)NC(=O)c2ccccc2)cc1 | -2.9 | -19.9 | 4.5 | 6.5 | 2.1 | -2.6
SMILES | M5 PAM | M4 antag | M5 antag | CHRM4 PAM | CHRM4 agonist | M5 ag
c1ccc(-n2c3ccccc3c3ccccc32)cc1 | 18.6* | -6.8 | -8.4 | -0.8 | -0.4 | 7.2
CNC(=O)C12CCC(C)(c3nc4cc(C)c(C)cc4nc31)C2(C)C (centres undefined) | 1.2 | -3.2 | 2.0 | 2.8 | -0.3 | -1.2
CC1CC(C)CN(c2ncc3c(n2)CC(c2ccccc2Cl)CC3=O)C1 (centres undefined) | 7.2 | 15.6 | -8.3 | 6.8 | 0.2 | 1.1
O=C(CC(NC(=O)OCc1ccccc1)C(=O)O)OCc1ccccc1 (centres undefined) | 1.7 | 3.8 | 6.4 | -0.6 | 0.9 | -2.1
O=C(CCN1CCCCCC1)c1ccccc1 | 7.2 | 0.0 | -9.3 | -1.2 | 0.2 | -0.3
COc1cccc2c1C(=O)c1c(O)c3c(c(O)c1C2=O)C[C@@](O)(C(=O)CO)C[C@@H]3OC1CC(N)C(O)C(C)O1 (some centres undefined) | -29.0 | 4.0 | 26.1 | -1.8 | 17.0 | 74.8*
COc1ccc(N2CCOCC2)c(NC(=O)c2ccco2)c1 | 0.7 | 2.3 | 15.4 | -1.8 | 1.4 | -1.9
COc1ccccc1C(=O)NCCC(=O)N1CCN(C(C)=O)CC1 | -0.4 | -4.3 | 1.7 | 2.1 | 1.2 | 1.0
Cc1ccccc1NC(=O)CCC(=O)N/N=C/c1cccnc1 | -4.0 | 1.1 | 11.6 | 4.7 | 1.1 | -3.8
O=C(Cc1ccc(Cl)cc1)Nc1cccnc1 | 0.7 | -8.2 | -6.6 | 27.7* | 0.9 | 0.6
Cc1noc(C)c1NC(=O)N(C)C[C@H]1Oc2ccc(NC(=O)Nc3ccc(C(F)(F)F)cc3)cc2C(=O)N([C@H](C)CO)C[C@@H]1C | -3.9 | -4.0 | 11.3 | 4.4 | 0.7 | 1.0
Cc1ccc(NC2=NCC(=O)N2Cc2ccc3c(c2)OCO3)c(C)c1 | 6.3 | -7.7 | -8.3 | 4.5 | 2.6 | 1.0
COc1ccc2[nH]c3c(c2c1)CCN1C(=O)N([C@@H](C)C(=O)NC2CCN(Cc4ccccc4)CC2)C(=O)[C@]31C | -0.2 | 8.4 | 1.1 | -8.1 | 1.9 | -3.7
O=C(Cc1ccccc1)NCCc1ccc(Cl)cc1Cl | -10.2 | -15.3 | 8.1 | 2.1 | -0.1 | -2.7
CC(C)CNC(=O)C1(C)CCCN1C(=O)c1csnn1 (centres undefined) | 7.2 | -2.2 | 14.2 | 10.0 | 0.1 | -0.6
Cc1ccc(N/C(SCc2ccccc2C)=C(/C#N)C(=O)NCc2ccco2)cc1C | -9.5 | 26.5* | 3.6 | -20.7 | 0.2 | -3.9
C=C(C)CN(CC)C(=O)CN1C(=O)NC(C)(c2ccc3ccccc3c2)C1=O (centres undefined) | -3.4 | 6.5 | 8.0 | -3.7 | 3.2 | 2.3
